The record followed here is ChEMBL document CHEMBL1140751, “Novel sst5-selective somatostatin dicarba-analogues: synthesis and conformation-affinity relationships” (J Med Chem, 2008).

Test [1] addresses Somatostatin receptor type 4 (Homo sapiens, UniProt P31391). As to the kind of experiment: Displacement of [125I](Leu8,D-Trp22,Tyr25)-SRIF28 from human sst4 receptor. The gist of the method:
(§1)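 Membranes came from CHO-K1 and CCL39 cells stably expressing the human sst1–sst5 receptors. Receptor autoradiography was performed on 20 µm pellet sections mounted on slides. IC50 was derived from signal quantified by computer-assisted image processing.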

For test [2], the target named is Somatostatin receptor type 3 (Homo sapiens, UniProt P32745). Description: Displacement of [125I](Leu8,D-Trp22,Tyr25)-SRIF28 from human sst3 receptor. The gist of the method: as §1
Test [3] deals with T1, Somatostatin receptor type 5 (Homo sapiens, UniProt P35346). Description: Displacement of [125I](Leu8,D-Trp22,Tyr25)-SRIF28 from human sst5 receptor. Summed up:
as §1
A general note: Displacement assays read how much labelled ligand stays bound in the presence of the test substance.

Test [4] deals with Somatostatin receptor type 1 (Homo sapiens, UniProt P30872). As to the kind of experiment: Displacement of [125I](Leu8,D-Trp22,Tyr25)-SRIF28 from human sst1 receptor. Summed up:
as §1

The target in test [5] is Somatostatin receptor type 2 (Homo sapiens, UniProt P30874). Description: Displacement of [125I](Leu8,D-Trp22,Tyr25)-SRIF28 from human sst2 receptor. The gist of the method: as §1
Test [6] addresses T1, Somatostatin receptor type 5. Description: Binding affinity to sst5 receptor.

Each structure is given as a SMILES string. pIC50: −log10 of the molar value. Numbered stars: 1 amine (or outer) side, 2 acyl side, 3 side chain; on linkers, the order of the positions; unused ones are H or OH. Bridge positions count the residues as written; N and C are the ends. Square brackets hold non-standard residues; d marks the D form. Peptide text beside a SMILES is read from it. Phe(Nα-(CH2)3CO) = O=C([C@H](Cc1ccccc1)N(CCCC(=O)[*:3])[*:1])[*:2]; N(2-aminoethyl)Phe = O=C([C@H](Cc1ccccc1)N(CCN[*:3])[*:1])[*:2] Bounds are passed on as bounds.

Sequence of Somatostatin receptor type 2 (P30874 whole entry): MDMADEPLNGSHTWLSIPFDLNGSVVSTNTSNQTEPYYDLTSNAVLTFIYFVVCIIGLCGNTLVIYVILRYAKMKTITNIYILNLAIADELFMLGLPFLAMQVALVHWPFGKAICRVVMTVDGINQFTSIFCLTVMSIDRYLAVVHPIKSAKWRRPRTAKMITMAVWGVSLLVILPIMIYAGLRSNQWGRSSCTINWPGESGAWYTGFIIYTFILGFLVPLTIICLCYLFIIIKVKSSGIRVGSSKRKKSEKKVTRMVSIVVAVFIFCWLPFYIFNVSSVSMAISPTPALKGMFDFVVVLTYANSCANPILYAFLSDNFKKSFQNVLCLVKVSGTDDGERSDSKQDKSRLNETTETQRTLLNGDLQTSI
T1 sequence (P35346 whole entry): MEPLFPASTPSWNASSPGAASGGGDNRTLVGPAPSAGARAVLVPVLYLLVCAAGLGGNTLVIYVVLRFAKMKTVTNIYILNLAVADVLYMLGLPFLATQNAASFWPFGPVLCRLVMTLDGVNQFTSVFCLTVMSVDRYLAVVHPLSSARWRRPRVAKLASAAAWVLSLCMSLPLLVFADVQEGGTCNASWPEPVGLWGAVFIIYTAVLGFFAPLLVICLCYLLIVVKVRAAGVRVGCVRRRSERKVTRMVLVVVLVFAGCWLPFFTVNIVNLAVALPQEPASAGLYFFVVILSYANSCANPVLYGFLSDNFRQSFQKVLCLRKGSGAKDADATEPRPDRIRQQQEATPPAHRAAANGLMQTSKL
Sequence of Somatostatin receptor type 3 (P32745 whole entry): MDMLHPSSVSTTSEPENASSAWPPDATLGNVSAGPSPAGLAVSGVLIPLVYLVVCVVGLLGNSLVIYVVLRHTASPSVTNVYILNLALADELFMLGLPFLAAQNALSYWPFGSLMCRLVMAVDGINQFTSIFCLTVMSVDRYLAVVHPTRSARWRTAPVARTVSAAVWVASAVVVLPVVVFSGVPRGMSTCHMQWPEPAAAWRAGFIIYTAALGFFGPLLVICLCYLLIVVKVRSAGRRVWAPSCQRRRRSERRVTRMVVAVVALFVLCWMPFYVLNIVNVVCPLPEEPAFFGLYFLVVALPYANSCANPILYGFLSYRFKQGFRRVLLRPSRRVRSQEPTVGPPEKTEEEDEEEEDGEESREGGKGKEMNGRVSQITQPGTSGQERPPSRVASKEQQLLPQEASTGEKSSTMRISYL
Sequence of Somatostatin receptor type 4 (P31391 whole entry): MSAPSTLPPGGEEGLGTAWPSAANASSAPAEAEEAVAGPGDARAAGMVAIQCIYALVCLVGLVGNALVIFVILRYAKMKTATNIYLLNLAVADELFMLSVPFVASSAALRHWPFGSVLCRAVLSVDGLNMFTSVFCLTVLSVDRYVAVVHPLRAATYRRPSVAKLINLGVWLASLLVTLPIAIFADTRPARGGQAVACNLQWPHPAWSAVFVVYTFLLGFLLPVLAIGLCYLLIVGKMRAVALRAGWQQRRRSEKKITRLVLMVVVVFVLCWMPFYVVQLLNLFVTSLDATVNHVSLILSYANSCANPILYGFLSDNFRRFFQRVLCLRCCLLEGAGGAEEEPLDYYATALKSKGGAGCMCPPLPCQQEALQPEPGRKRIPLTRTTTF
Sequence of Somatostatin receptor type 1 (P30872 whole entry): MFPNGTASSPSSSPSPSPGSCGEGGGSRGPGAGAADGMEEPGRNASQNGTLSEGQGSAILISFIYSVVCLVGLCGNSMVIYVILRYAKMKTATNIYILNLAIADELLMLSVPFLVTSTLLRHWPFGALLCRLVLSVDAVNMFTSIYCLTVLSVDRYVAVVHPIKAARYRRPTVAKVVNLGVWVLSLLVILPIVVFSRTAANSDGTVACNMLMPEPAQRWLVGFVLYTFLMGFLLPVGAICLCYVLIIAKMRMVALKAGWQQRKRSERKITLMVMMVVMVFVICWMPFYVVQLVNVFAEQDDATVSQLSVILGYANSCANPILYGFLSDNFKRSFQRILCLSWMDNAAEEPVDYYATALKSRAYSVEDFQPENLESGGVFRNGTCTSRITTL

For `C[C@@H](O)[C@@H]1NC(=O)[C@H](CCCCN)NC(=O)[C@@H](Cc2c[nH]c3ccccc23)NC(=O)[C@H](Cc2ccccc2)NC(=O)[C@@H](NC(=O)[C@H](N)Cc2ccccc2)CCCC[C@@H](C(=O)N[C@H](CO)[C@@H](C)O)NC1=O`, the pIC50 – broadly, the negative decadic logarithm of the IC50, by convention in mol/L – in test [1] was 6.67; in test [2] it was less than 6.00; in test [3] it was 6.69; in test [4], less than 6.00; in test [5], 7.31.

As for `C[C@@H](O)[C@@H](CO)NC(=O)[C@@H]1C/C=C\C[C@H](NC(=O)[C@H](N)Cc2ccccc2)C(=O)N[C@@H](Cc2ccccc2)C(=O)N[C@H](Cc2c[nH]c3ccccc23)C(=O)N[C@@H](CCCCN)C(=O)N[C@@H](Cc2ccccc2)C(=O)N1`, the pIC50 was 6.85 in test [1]; less than 6.00 in test [2]; 6.69 in test [3]; 6.02 in test [4]; less than 6.00 in test [5].

Turning to `C[C@@H](O)[C@@H]1NC(=O)[C@H](CCCCN)NC(=O)[C@@H](Cc2c[nH]c3ccccc23)NC(=O)[C@H](Cc2ccccc2)NC(=O)[C@@H](NC(=O)[C@H](N)Cc2ccccc2)C/C=C\C[C@@H](C(=O)N[C@H](CO)[C@@H](C)O)NC1=O`, the pIC50 in test [1] was 6.39; in test [2] it was less than 6.00; in test [3], 7.55; in test [4], less than 6.00; in test [5] it was 7.36.

For `C[C@H](N)COC(=O)[C@H](CCCCN)NC(=O)Cc1c(-c2ccc3ccccc3c2)[nH]c2c1ccc1ccccc12`, the pIC50 in test [6] was 9.40.

As for `CC(C)[C@@H]1NC(=O)[C@H](CCCCN)NC(=O)[C@@H](Cc2c[nH]c3ccccc23)NC(=O)[C@H](Cc2ccc(O)cc2)NC(=O)[C@H](Cc2ccccc2)NCCNC(=O)CCCN([C@@H](Cc2ccccc2)C(=O)N[C@H](C(N)=O)[C@@H](C)O)C1=O` (H-[N(2-aminoethyl)Phe]Y[dW]KV[Phe(Nα-(CH2)3CO)]T-NH2; lactam 1-6), in test [6], the pIC50 is 7.17.
